{"source": "ChEMBL document CHEMBL1125273", "about": "“Synthesis and biological evaluation of quinocarcin derivatives: thioalkyl-substituted quinones and hydroquinones” (J Med Chem, 1991)", "key": {"[1]": {"test": "Ratio of the ILS tested compound/quinocarcin was determined in CD2F1 mice on days 1-5.", "format": "functional, Mus musculus", "how_it_was_run": "(§1)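 CD2F1 mice (5 per group) received 10^6 P388 cells ip. Drug was given ip on day 1 or on days 1–5. ILS was taken as (T/C − 1) × 100 from median survival times, and each compound's ILS was divided by the ILS of quinocarcin.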"}, "[2]": {"test": "Ratio of the ILS tested compound/quinocarcin was determined for day one in CD2F1 mice.", "format": "functional, Mus musculus", "how_it_was_run": "as §1"}, "Homo sapiens [3]": {"test_system": "Homo sapiens", "test": "Ratio of ILS tested compound/quinocarcin against human mammary carcinoma MX-1 cell line implanted subcutaneously in mice and the compound administered intravenously at a dose of 4.41 mg/kg on days 1-5.", "format": "functional", "details": "route intravenous"}, "[4]": {"test": "Antitumor activity in vivo in CD2F1 mice measured in terms of percent increase in lifespan calculated at a dose of 12.5 mg/kg intraperitoneally on day one.", "format": "functional", "details": "Mus musculus, ip, route intraperitoneal", "how_it_was_run": "(§2)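 P388 lymphocytic leukemia cells (1×10^6) were implanted ip into CD2F1 mice (about 22 g), five mice per group. Drug was given ip from the day after implantation, either once (day 1) or daily on days 1–5. ILS = (T/C − 1) × 100, where T and C are the median survival times of treated and control mice.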"}, "HeLa": {"test_system": "HeLa", "test": "In vitro concentration required to inhibit the growth of HeLa S3 cells by 50%", "format": "functional, cell-based", "details": "Homo sapiens", "how_it_was_run": "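HeLa S3 cells (5 × 10⁴) seeded in Eagle's MEM with 10% FBS and 0.06 mg/mL kanamycin; graded drug concentrations, diluted in growth medium, added 24 h after seeding. Incubated 72 h at 37 °C, humidified 5% CO₂. Monolayers then washed, detached with 0.05% trypsin/0.02% EDTA and counted electronically; IC50 taken as concentration giving 50% growth inhibition.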"}, "CCRF S-180 [5]": {"test_system": "CCRF S-180", "test": "Ratio of ILS tested compound/quinocarcin against murine sarcoma S-180 tumor cell line implanted subcutaneously in mice and the compound administered intravenously at a dose of 4.41 mg/kg on days 1-5.", "format": "functional, Mus musculus", "details": "route intravenous"}, "[6]": {"test": "Antitumor activity in vivo in CD2F1 mice measured in terms of percent increase in lifespan calculated at a dose of 6.25 mg/kg intraperitoneally on days 1-5.", "format": "functional", "details": "Mus musculus, ip, route intraperitoneal", "how_it_was_run": "as §2"}, "[7]": {"test": "Antitumor activity in vivo in CD2F1 mice measured in terms of percent increase in lifespan calculated at a dose of 37.5 mg/kg intraperitoneally on day one.", "format": "functional", "details": "Mus musculus, ip, route intraperitoneal", "how_it_was_run": "as §2"}, "[8]": {"test": "Antitumor activity in vivo in CD2F1 mice measured in terms of percent increase in lifespan calculated at a dose of 12.5 mg/kg intraperitoneally on days 1-5.", "format": "functional", "details": "Mus musculus, ip, route intraperitoneal", "how_it_was_run": "as §2"}, "[9]": {"test": "Antitumor activity in vivo in CD2F1 mice measured in terms of percent increase in lifespan calculated at a dose of 25 mg/kg intraperitoneally on day one.", "format": "functional", "details": "Mus musculus, ip, route intraperitoneal", "how_it_was_run": "as §2"}, "Homo sapiens [10]": {"test_system": "Homo sapiens", "test": "Ratio of ILS tested compound/quinocarcin against human mammary carcinoma MX-1 cell line implanted subcutaneously in mice and the compound administered intravenously at a dose of 5.96 mg/kg on days 1-5.", "format": "functional", "details": "route intravenous"}, "CCRF S-180 [11]": {"test_system": "CCRF S-180", "test": "Ratio of ILS tested compound/quinocarcin against murine sarcoma S-180 tumor cell line implanted subcutaneously in mice and the compound administered intravenously at a dose of 12.5 mg/kg on days 1-5.", "format": "functional, Mus musculus", "details": "route intravenous"}, "Homo sapiens [12]": {"test_system": "Homo sapiens", "test": "Ratio of ILS tested compound/quinocarcin against human mammary carcinoma MX-1 cell line implanted subcutaneously in mice and the compound administered intravenously at a dose of 9.35 mg/kg on days 1-5.", "format": "functional", "details": "route intravenous"}, "St-4 [13]": {"test_system": "St-4", "test": "Ratio of ILS tested compound/quinocarcin against St-4 tumor cell line implanted subcutaneously in mice and the compound administered intravenously at a dose of 9.18 mg/kg on days 1-5.", "format": "functional, Homo sapiens", "details": "route intravenous"}, "Homo sapiens [14]": {"test_system": "Homo sapiens", "test": "Ratio of ILS tested compound/quinocarcin against human mammary carcinoma MX-1 cell line implanted subcutaneously in mice and the compound administered intravenously at a dose of 3.55 mg/kg on days 1-5.", "format": "functional", "details": "route intravenous"}, "St-4 [15]": {"test_system": "St-4", "test": "Ratio of ILS tested compound/quinocarcin against St-4 tumor cell line implanted subcutaneously in mice and the compound administered intravenously at a dose of 5.58 mg/kg on days 1-5.", "format": "functional, Homo sapiens", "details": "route intravenous"}, "Co-3 [16]": {"test_system": "Co-3", "test": "Ratio of ILS tested compound/quinocarcin against Co-3 tumor cell line implanted subcutaneously in mice and the compound administered intravenously at a dose of 5.58 mg/kg on days 1-5.", "format": "functional, Homo sapiens", "details": "route intravenous"}, "CCRF S-180 [17]": {"test_system": "CCRF S-180", "test": "Ratio of ILS tested compound/quinocarcin against murine sarcoma S-180 tumor cell line implanted subcutaneously in mice and the compound administered intravenously at a dose of 5.85 mg/kg on days 1-5.", "format": "functional, Mus musculus", "details": "route intravenous"}, "[18]": {"test": "Antitumor activity in vivo in CD2F1 mice measured in terms of percent increase in lifespan calculated at a dose of 6.25 mg/kg intraperitoneally on day one.", "format": "functional", "details": "Mus musculus, ip, route intraperitoneal", "how_it_was_run": "as §2"}, "Homo sapiens [19]": {"test_system": "Homo sapiens", "test": "Ratio of ILS tested compound/quinocarcin against human mammary carcinoma MX-1 cell line implanted subcutaneously in mice and the compound administered intravenously at a dose of 5.58 mg/kg on days 1-5.c means number of cured mice.", "format": "functional", "details": "route intravenous"}, "Co-3 [20]": {"test_system": "Co-3", "test": "Ratio of ILS tested compound/quinocarcin against Co-3 tumor cell line implanted subcutaneously in mice and the compound administered intravenously at a dose of 9.18 mg/kg on days 1-5.", "format": "functional, Homo sapiens", "details": "route intravenous"}, "[21]": {"test": "Antitumor activity in vivo in CD2F1 mice measured in terms of percent increase in lifespan calculated at a dose of 3.13 mg/kg intraperitoneally on days 1-5.", "format": "functional", "details": "Mus musculus, ip, route intraperitoneal", "how_it_was_run": "as §2"}, "[22]": {"test": "Antitumor activity in vivo in CD2F1 mice measured in terms of percent increase in lifespan calculated at a dose of 200 mg/kg intraperitoneally on day one.", "format": "functional", "details": "Mus musculus, ip, route intraperitoneal", "how_it_was_run": "as §2"}}, "data": [{"compound": "CSC1=C(SC)C(=O)C2=C(C[C@H]3[C@H]4[C@H](C(=O)O)C[C@@H](C(C#N)N3[C@H]2CO)N4C)C1=O", "note": "(some centres not stated)", "values": [{"measurement": "R", "setting": "[1]", "value": 0.59}, {"measurement": "R", "setting": "[2]", "value": 1.23}, {"measurement": "T/C", "setting": "Homo sapiens [3]", "value": 0.67}, {"measurement": "ILS at 12.5 mg/kg", "setting": "[4]", "value": 53, "unit": "%"}, {"measurement": "IC50", "setting": "HeLa", "value": 0.13, "unit": "µg/mL"}, {"measurement": "T/C", "setting": "CCRF S-180 [5]", "value": 1.06}, {"measurement": "ILS at 6.25 mg/kg", "setting": "[6]", "value": 71, "unit": "%"}]}, {"compound": "COc1c2c(c(OC)c(SC(C)C)c1SC(C)C)[C@@H]1COC3[C@@H]4C[C@@H](C(=O)O)[C@H]([C@H](C2)N31)N4C", "note": "(some centres not stated)", "values": [{"measurement": "ILS at 37.5 mg/kg", "setting": "[7]", "value": 9, "unit": "%"}, {"measurement": "IC50", "setting": "HeLa", "value": 0.05, "unit": "µg/mL"}]}, {"compound": "CC(C)SC1=C(SC(C)C)C(=O)C2=C(C[C@H]3[C@H]4[C@H](C(=O)O)C[C@@H](C(C#N)N3[C@H]2CO)N4C)C1=O", "note": "(some centres not stated)", "values": [{"measurement": "R", "setting": "[1]", "value": 1.35}, {"measurement": "R", "setting": "[2]", "value": 1.48}, {"measurement": "ILS at 12.5 mg/kg", "setting": "[8]", "value": 119, "unit": "%"}, {"measurement": "ILS at 25 mg/kg", "setting": "[9]", "value": 65, "unit": "%"}, {"measurement": "IC50", "setting": "HeLa", "value": 0.012, "unit": "µg/mL"}, {"measurement": "T/C", "setting": "Homo sapiens [10]", "value": 0.83}, {"measurement": "T/C", "setting": "CCRF S-180 [11]", "value": 0.37}, {"measurement": "T/C", "setting": "Homo sapiens [12]", "value": 0.22}]}, {"compound": "CSC1=C(SC)C(=O)C2=C(C[C@H]3[C@H]4[C@H](C(=O)O)C[C@@H](C5OC[C@@H]2N53)N4C)C1=O", "note": "(some centres not stated)", "values": [{"measurement": "R", "setting": "[1]", "value": 0.88}, {"measurement": "T/C", "setting": "St-4 [13]", "value": 0.2}, {"measurement": "R", "setting": "[2]", "value": 1.85}, {"measurement": "T/C", "setting": "Homo sapiens [14]", "value": 0.21}, {"measurement": "T/C", "setting": "St-4 [15]", "value": 0.56}, {"measurement": "T/C", "setting": "Co-3 [16]", "value": 0.43}, {"measurement": "T/C", "setting": "CCRF S-180 [17]", "value": 0.86}, {"measurement": "IC50", "setting": "HeLa", "value": 0.019, "unit": "µg/mL"}, {"measurement": "ILS at 6.25 mg/kg", "setting": "[18]", "value": 48, "unit": "%"}, {"measurement": "T/C", "setting": "Homo sapiens [19]", "value": 0.006}, {"measurement": "T/C", "setting": "Co-3 [20]", "value": 0.21}, {"measurement": "ILS at 3.13 mg/kg", "setting": "[21]", "value": 91, "unit": "%"}]}, {"compound": "CCOC(=O)CSc1c(O)c2c(c(O)c1SCC(=O)OCC)[C@H](CO)N1C(C#N)[C@@H]3C[C@@H](C(=O)O)[C@H]([C@@H]1C2)N3C", "note": "(some centres not stated)", "values": [{"measurement": "R", "setting": "[2]", "value": 0.9}, {"measurement": "IC50", "setting": "HeLa", "value": "> 10", "unit": "µg/mL"}, {"measurement": "ILS at 200 mg/kg", "setting": "[22]", "value": 37, "unit": "%"}]}]}
